This passage reports IC50 and LD50 results from ChEMBL document CHEMBL1159129, “Novel amidino substituted 2-phenylbenzothiazoles: synthesis, antitumor evaluation in vitro and acute toxicity testing in vivo” (Bioorg Med Chem, 2010).

One data set has as its system MCF7. Kind of data set: Growth inhibition of human MCF7 cells after 72 hrs by MTT assay. It is filed as functional, cell-based. The conditions noted are these: MCF7, 72 h. The method, boiled down: (§1)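 Modified NCI protocol. Cells were plated on day 0 at 1-3 × 10^4 cells/mL according to doubling time. Agents were dissolved in DMSO (stock 4 × 10^-2 M) and serially diluted 10-fold in medium (10^-8–10^-4 M), with 72 h exposure. Viability by MTT (mitochondrial dehydrogenase). Four wells, three independent runs. IC50 from linear regression of the two concentrations flanking 50% growth.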
(In general: Formazan colour is commonly taken as a measure of viable cells.)

The next data set relates to NCI-H460. Description: Growth inhibition of human H460 cells after 72 hrs by MTT assay. To be noted: NCI-H460, 72 h. It is filed as functional, cell-based. In a few lines: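 H460 lung carcinoma cells grown as monolayers in DMEM with 10% FBS, 2 mM glutamine, penicillin/streptomycin, 5% CO2, 37 °C. Seeded day 0 at 1-3 × 10^4 cells/mL. DMSO stocks (4 × 10^-2 M) were diluted in medium to five 10-fold concentrations, 10^-8 to 10^-4 M, for 72 h. MTT read-out, quadruplicate, three experiments. IC50 by linear regression of concentrations bracketing 50% growth.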

Data set [1] in a line: Acute toxicity in po dosed BALB/c mouse. It is filed as organism-based. The conditions noted are these: in vivo. The method, boiled down:
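Female nulliparous, non-pregnant BALB/c mice, 12 weeks old, housed singly; food withheld 3-4 h before and 1-2 h after dosing. Single gavage dose in physiological saline (sonicated 15 min at 69 °C just before use), 0.5 mL/25 g body mass. OECD 425 up-and-down procedure, one animal per 24 h, dose adjusted by prior outcome; LD50 by maximum likelihood (AOT425StatPgm), 95% confidence interval.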

The test system of the next data set is MOLT-4. Description: Growth inhibition of human MOLT4 cells after 72 hrs by MTT assay. It is filed as functional, cell-based. The conditions noted are these: MOLT-4, 72 h. The method, boiled down: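 MOLT-4 leukemia cells grown in suspension in RPMI with 10% FBS, 2 mM glutamine, penicillin/streptomycin, 5% CO2, 37 °C. Inoculated at 1-3 × 10^4 cells/mL. Compounds from 4 × 10^-2 M DMSO stock were tested at 10^-8 to 10^-4 M (10-fold steps) for 72 h, then MTT. Quadruplicates in three experiments. IC50 interpolated by linear regression around 50% growth; '>' highest concentration when not reached.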

For the next data set, the system named is HCT-116. Kind of data set: Growth inhibition of human HCT116 cells after 72 hrs by MTT assay. The format is functional, cell-based. To be noted: HCT-116, 72 h. The method, boiled down:
as §1

A further data set has as its system SW-620. Kind of data set: Growth inhibition of human SW620 cells after 72 hrs by MTT assay. It is filed as functional, cell-based. The conditions noted are these: SW-620, 72 h. In a few lines:
as §1

Molecules are shown by their SMILES. pIC50: −log10 of the molar value.

As a reminder, the pIC50 is the negative decadic logarithm of the IC50, by convention in mol/L. For orientation: LD50 means the dose at which mortality reaches 50%. A low value points to a more toxic substance. In the case of `Cl.Nc1ccc(-c2nc3ccc(C4=NCCN4)cc3s2)cc1`, the pIC50 with MCF7 was 5.77; with NCI-H460 it was 6.40; in the data set with MOLT-4 it was 6.00; with HCT-116, 6.00; in the data set with SW-620 it was 6.15. Also, the LD50 in data set [1] came to 696 mg/kg.

For `N=C(N)c1ccc(-c2nc3ccc(C(=N)N)cc3s2)cc1`, the pIC50 in the data set with MCF7 was 4.96; with NCI-H460, 4.11; with MOLT-4, below 4.00; with HCT-116, 4.19; in the data set with SW-620, below 4.00.

With `Cl.N=C(N)c1ccc(-c2nc3ccc(N)cc3s2)cc1`, the pIC50 in the data set with MCF7 is 6.70; in the data set on NCI-H460, 6.70; in the data set on MOLT-4, 5.70; with HCT-116, 5.52; in the data set with SW-620, 5.40. In data set [1], this compound registered a median lethal dose (LD50) of 250 mg/kg.

For `N=C(N)c1ccc2nc(-c3ccc([N+](=O)[O-])cc3)sc2c1`, the negative logarithm of the IC50 (pIC50) in the data set on MCF7 was 5.70; in the data set with NCI-H460 it was 6.00; in the data set with MOLT-4, 5.70; in the data set with HCT-116, 5.70; in the data set on SW-620, 5.70.

Regarding `Cl.Nc1ccc2nc(-c3ccc(C4=NCCN4)cc3)sc2c1`, the negative-log IC50 (pIC50) is 6.00 in the data set with MCF7; 6.52 with NCI-H460; 6.00 in the data set with MOLT-4; 6.00 in the data set on HCT-116; 6.52 with SW-620. The compound further registered an LD50 in data set [1] of 250 mg/kg.

Turning to `O=[N+]([O-])c1ccc2nc(-c3ccc(C4=NCCN4)cc3)sc2c1`, the pIC50 in the data set with MCF7 was 5.52; in the data set on NCI-H460, 5.52; with MOLT-4, 5.70; with HCT-116 it was 5.52; with SW-620, 5.70.

On to `N=C(N)c1ccc(-c2nc3ccc([N+](=O)[O-])cc3s2)cc1`, for which the negative-log IC50 (pIC50) is 6.00 in the data set on MCF7; 6.00 in the data set on NCI-H460; 6.00 in the data set on MOLT-4; 6.00 in the data set on HCT-116; 5.70 in the data set with SW-620.

As for `c1cc(-c2nc3ccc(C4=NCCN4)cc3s2)ccc1C1=NCCN1`, the pIC50 was 6.00 with MCF7; 5.70 with NCI-H460; 5.52 with MOLT-4; 5.70 in the data set on HCT-116; 6.10 in the data set with SW-620.

Turning to `O=[N+]([O-])c1ccc(-c2nc3ccc(C4=NCCN4)cc3s2)cc1`, the pIC50 is 4.96 with MCF7; 5.40 in the data set on NCI-H460; 4.77 in the data set with MOLT-4; 5.10 with HCT-116; 5.15 in the data set with SW-620.

With `Cl.N=C(N)c1ccc2nc(-c3ccc(N)cc3)sc2c1`, the pIC50 in the data set on MCF7 is 5.05; in the data set with NCI-H460, 5.40; in the data set with MOLT-4, 5.52; with HCT-116, 5.00; in the data set on SW-620, 5.15. The compound further showed a 50% lethal dose (LD50) in data set [1] of 67.3 mg/kg.
